Reference: the RNAGym collection of RNA variant scans (doi:10.1126/science.aae0568)
This sample holds only a part of the variants without activity.

B1: tRNA (parent)
chain: GUUCCGUUGGCGUAAUGGUAACGCGUCUCCCUCCUAAGGAGAAGACUGCGGGUUCGAGUCCCGUACGGAACG

Variants of: B1
Test: yeast fitness relative to wild type (ratio to wild type); higher = fitter; tRNA-Arg(CCU), competitive growth, 37 C, YPD
Summary of the method: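 Variants of the tRNA-Arg(CCU) gene were chemically synthesised with a 3% per-site mutation rate across 69 sites and placed at the native genomic locus in Saccharomyces cerevisiae. Six parallel replicates of the pooled strains were competed in YPD at 37°C for 24 hours, and gene amplicons from the start and end populations were read by 100-nucleotide paired-end sequencing. Darwinian fitness relative to wild type was derived from changes in genotype frequencies. Genotypes required ≥ 100 starting reads, and estimates < 0.5 were set to 0.5.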

Row | Variant | yeast fitness
1 | GUUCCGUUGGCGUAAUGGUAACGCGACUCCCUCCUAAGGAGAAGACUGCGGGUGCGAGUCCCGUACGGAACG | 0.531
2 | GUUCCGUUGGCGUAAUGGUAACGCGACUCCCUCCUAAGGAGAAGACUGCGGGUCCGAGUCCCGUACGGAACG | 0.817
3 | GUUCCGUUGGCGUAAUGGUAACGCGCCUCCCUCCUAAGGUGAAGACUGCGGGUUCGAGUUCCGUACGGCACG | 0.535
4 | GUUCCGUUGGCGUAAUGGUAACGCGCCUCACUCCUAAGGAGAAGACUGCGGGUUCGAGUCCCGUACGGAACG | 0.815
5 | GUUCCGUUGGCGUAAUGGUAACGCGCCUCGCUCCUAAGGAGAAGACUGCGGGUUCGAGUCCCGUACGGAACG | 0.651
6 | GUUCCGUUGGCGUAAUGGUAACGCGCCUCCCUCCUAUGGAGAAGACUGCGGGUACGAGUCCCGUACGGAACG | ≤ 0.5
7 | GUUCCGUUGGCGUAAUGGUAACGCGCCUACCUCAUAAGGAGAAGACUGCGGGUUCGAGUCCCGUACGGAACG | ≤ 0.5
8 | GUUCCGUUGGCGUAAUGGUAACGCGCCUGCCUCCUAAGGAGAAGACUGUGGGUUCGAGUCCCGUACGGUACG | 0.588
9 | GUUCCGUUGGCGUAAUGGUAACGCGACUCCCUCCGAUGGAGAAGACUGCGGGUUCCAGUCCCGUGCGGAACG | ≤ 0.5
10 | GUUCCGUUGGCGUAAUGGUAACGCGCCUCCCUCCUAGGGAGAAGACUGCGGGUUCGAGUCCCGUACGGAACG | 0.634
11 | GUUCCGUUGGCGUAAUGGUAACGCGCUUCCCUCCUGAGGAGAAGACUGCGGGUUCGAGUCCCGUACGGAACG | 0.72
12 | GUUCCGUUGGCGUAAUGGUAACGCGCGUCCCUCCUAAGGAGAAGACUGCGGGUUCGAGUCCCGUACGCAACG | ≤ 0.5
13 | GUUCCGUUGGCGUAAUGGUAACGCGCGUCCCUCCUAAGGAGAAGACUGCGGGUUCGAGUCCCGUACGGAACG | 0.588
14 | GUUCCGUUGGCGUAAUGGUAACGCGCUUCCCUCCUAAGGAGAAGACUGCGGGUUCGAGUCCCGUACGGAACG | 1.02
15 | GUUCCGUUGGCGUAAUGGUAACGCGACUCCCUCCUAAGGAGAAGACGGCGGGUCCGAGUCCCGUACGGAACG | ≤ 0.5
16 | GUUCCGUUGGCGUAAUGGUAACGCGCCUCCCUCCUAUGGAGAAGACUGCGGGUUCGGGUCCCGUACGGAACG | 0.658
17 | GUUCCGUUGGCGUAAUGGUAACGCGCCUCCCUCCUACGGCGAAGACUGCGGGUUCGCGUCCCGGACGGAACG | 0.614
18 | GUUCCGUUGGCGUAAUGGUAACGCGCCUCCCUCCUAAGGAGAAGACUGCGGGUUCGAGUCCCGUACGGAACG | 0.988
19 | GUUCCGUUGGCGUAAUGGUAACGCGCCUACCUCCUAAGGAGAAGACUGCGGGUUCGAGUCCCGUACGGAACG | 0.664

Row | Variant | yeast fitness
20 | GUUCCGUUGGCGUAAUGGUAACGCGCCUGCCUCCUAAGGAGAAGACUGCGGGUUCGAGUCCCGUACGGAACG | 0.735
21 | GUUCCGUUGGCGUAAUGGUAACGCGCCUUCCUCCUAAGGAGAAGACUGCGGGUUCGAGUCCCGUACGGAACG | 0.869
22 | GUUCCGUUGGCGUAAUGGUAACGCGCCUCCCUCCUAAGGGGAAGACUGCGGGUUCGCGUCCCGUACGGAACG | 0.56
23 | GUUCCGUUGGCGUAAUGGUAACGCGCCUCCCUCCUCAGGAGAAGACUGCGGGUUCCAGUCCCGUACGGAACG | 0.633
24 | GUUCCGUUGGCGUAAUGGUAACGCGACACCUUCCUAAGGAGAAGACUGCGGGUUCGAGUCCCGUACAGAACG | ≤ 0.5
25 | GUUCCGUUGGCGUAAUGGUAACGCGCCUCCCUCCUAAGGAGAUGACUGCGGGUUCGAGUCCCGUACGGAACG | 0.884
26 | GUUCCGUUGGCGUAAUGGUAACGCGACUCCCUCCUAAGGAGAAGACUGCGGGUACGAGUCCCGUACGGAUCG | 0.69
27 | GUUCCGUUGGCGUAAUGGUAACGCGCCUCCCUCCUCAGGAGAAGACUGCGGGUUCGAGUCCCGUUCGAAACG | ≤ 0.5
28 | GUUCCGUUGGCGUAAUGGUAACGCGCGUCCCUCUUAUGGAGAGGGCUGCGGGUUCGGGUCCCGUACGGAACG | ≤ 0.5
29 | GUUCCGUUGGCGUAAUGGUAACGCGACUCCCUCCUAAGGAGAAGACUGCGGGAUCGAGUCCCGUACGGAACG | 0.557
30 | GUUCCGUUGGCGUAAUGGUAACGCGACUCCCUCCUAAGGAGAAGACUGCGGGGUCGAGUCCCGUACGGAACG | 0.704
31 | GUUCCGUUGGCGUAAUGGUAACGCGCCUCCCUCCUAAGGAGAAGUCUGCGGGUUCGAGUCCCGUACGGAACG | 0.716
32 | GUUCCGUUGGCGUAAUGGUAACGCGCCUCCCUCCUAAGGAGAAGACUGCGGGUUCGCGUCCCGUACGGAACG | 0.611
33 | GUUCCGUUGGCGUAAUGGUAACGCGCCUCCCUCCUGAGGAGAAGACUGCGGGUUCGAGUCCCGUACGGAACG | 0.856
34 | GUUCCGUUGGCGUAAUGGUAACGCGACCCGCUCCUACGGAGAAGACUGCGGGUUCGAGUCCCGUACGGAACG | ≤ 0.5
35 | GUUCCGUUGGCGUAAUGGUAACGCGACUCCCUCCUAAGGAGAAGACCGCGGGUUCGAGUCCCGUACGGAACG | 0.994
36 | GUUCCGUUGGCGUAAUGGUAACGCGACUCCCUCCUAAGGAGAAGACGGCGGGUUCGAGUCCCGUACGGAACG | 0.661
37 | GUUCCGUUGGCGUAAUGGUAACGCGCCUCCCUCCUAAGGAGAAGUCUGCGGGAUCGAGACCCGUACGGAACG | 0.512
